Assay results published in ChEMBL document CHEMBL3596194, “Design, synthesis and biological evaluation of bivalent benzoxazolone and benzothiazolone ligands as potential anti-inflammatory/analgesic agents” (Bioorg Med Chem, 2015).
Calls of active or inactive are those of the source. The rule behind the calls is not given here.

Test system: Mus musculus
Test: Antinociceptive activity in ip dosed Swiss mouse assessed as inhibition of acetic acid-induced writhing response at 3 mg/kg, ip administered 30 mins prior to acetic acid challenge measured for 20 mins relative to vehicle-treated control
Assay type: functional, organism-based
In short: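 Mice dosed i.p. with compound or vehicle 15 min before testing, or with indomethacin 3 mg/kg i.p. 30 min before. After 15 min habituation in an enclosure, 0.9% acetic acid given i.p. (1 ml/0.1 kg) and writhes counted for 20 min. Non-responders excluded; n = 4-6; mean ± SD.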

## COc1ccc2c(c1)c(CC(=O)O)c(C)n2C(=O)c1ccc(Cl)cc1
  inhibition: Active
